Screening results deposited in PubChem BioAssay by several laboratories.
IMP-1 inh: inhibitors of Pseudomonas aeruginosa IMP-1 metallo-beta-lactamase | purified IMP-1, nitrocefin hydrolysis, epi-absorbance fluorescence | inhibition, % at 5.6 µM | 0.45% of 290,000 active | AID 1556;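 active means inhibition above the mean plus 3 SD of all compounds in the same screening run, cut at about 4.5% in these data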
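System: Purified recombinant IMP-1 metallo-beta-lactamase enzyme | Measured by: Fluorescence quenching readout, ex 480/em 530 nm | Replication: Singlicate | Incubation: 15 min preincubation plus 25 min reaction at 25 °C | Evaluation: Percent inhibition from optical density relative to buffer-blank wells | Benchmarks: DMSO with and without IMP-1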
PolyA inhibitor: yeast polyadenylation inhibition; S. cerevisiae SKY197-pL101 polyadenylation reporter, beta-gal luminescence; efflux-impaired pdr1/pdr3 knockout yeast; score 100 = 6 SD above DMSO; activity score, % at 12 µM; 0.02% of 300,000 active; AID 1875;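 active means lowest replicate activity score at least 50, where 100 means six control SD above control mean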;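 further: yeast exposed to compound for 9 h at 30 °C; higher score means more reporter readthrough which indicates perturbed polyadenylation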
VIM-2 inh: blocks Pseudomonas aeruginosa VIM-2 metallo-beta-lactamase | 0.89% of 290,000 active | inhibition, % at 5.6 µM | purified VIM-2, nitrocefin hydrolysis, epi-absorbance fluorescence;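 active means inhibition above the mean of all tested compounds plus 3 SD, cutoff set per screening run, cut at about 7.5% in these data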;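 further: red hydrolysis product quenches plate fluorescence so inhibitors raise well fluorescence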
NLRP3 yeast inh: NALP3 inhibition in yeast. Yeast reconstituted NLRP3/ASC/caspase-1, beta-gal luminescence, 24 h. inhibition, % at 10 µM. 0.39% of 330,000 active;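 active means inhibition of 50% or more; inactive means inhibition below 50%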
NALP1 inh: NALP1 inhibition | S. cerevisiae NALP1/ASC/caspase-1 growth, X-gal OD620, 72 h | inhibition, % at 10 µM | 0.61% of 280,000 active | AID 2071; in the data active means inhibition mostly above about 24%, no sharp cut-off; inactive means mostly below about 32%
SUMO Mot1 rescue: blocks SUMOylation pathway, rescuing yeast Mot1-301 growth | 1% of 320,000 active | AID 2716 | S. cerevisiae Mot1-301 growth rescue, ATP luminescence, 38.5C; percent above DMSO median, 100 means doubled | growth rescue, % at 18.8 µM;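 active means every valid replicate shows activation above 250% relative to neutral control wells; inactive means the rest, any valid replicate at or below 250%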
A number is an active result; i = inactive; nt = not tested or not shown. Sampled rows, rich in hits. Any-hit rate of the full collection: about 2.9%.

SMILES	IMP-1 inh	PolyA inhibitor	VIM-2 inh	NLRP3 yeast inh	NALP1 inh	SUMO Mot1 rescue
Cc1cc(=O)oc2cc(OCC(=O)NCCCn3ccnc3)ccc12	i	i	12	i	i	i
O=C(CN(Cc1ccco1)C(=O)CNS(=O)(=O)c1ccc(F)cc1)NCc1ccccc1	i	i	i	i	i	298.3
Cc1ccc2c(COC(=O)CNC(=O)c3ccco3)cc(=O)oc2c1C	nt	nt	nt	i	nt	nt
COc1ccc(C(C(=O)NC2CCCC2)N(C(=O)CNC(=O)c2ccco2)c2cccnc2)cc1 (stereo not drawn)	i	i	i	i	i	i
Cc1ccc(C(=O)OCC(=O)NC2CCCC(C)C2C)cc1S(=O)(=O)N1CCCCC1 (stereo not drawn)	nt	nt	nt	i	nt	i
C#CCn1c(=NC(=O)c2cccs2)sc2cccc(OC)c21	i	i	i	i	i	i
Cc1cc(C)nc(SCC(=O)Nc2cc(C)on2)n1	i	i	i	i	i	i
COc1ccccc1N1CCN(CCCCOc2cccc3ccccc23)CC1	i	i	i	i	54	i
Cc1cc(C)c2[nH]c(=O)c(C(c3nnnn3C(C)(C)C)N(Cc3ccco3)CC3CCCO3)cc2c1 (stereo not drawn)	i	i	i	i	38	i
COc1ccc(NC2CCCN(C(=O)c3c(C)noc3C)C2)cc1 (stereo not drawn)	i	i	i	i	i	i
Cc1ccc2c(c1)SC1=NC(c3ccccc3)(C(F)(F)F)NC(=O)N12 (stereo not drawn)	5.7	i	i	i	i	i
O=C(c1ccc2nc[nH]c2c1)N1CCN(c2ncc(C(F)(F)F)cc2Cl)CC1	i	i	i	i	i	i
CSCC[C@H](NC(=O)[C@@H]1Cc2c([nH]c3ccccc23)C2c3ccccc3C(=O)N21)C(=O)NCC1CCCO1 (stereo partly drawn)	i	i	i	i	i	793
C#CCOCCOCCOCCNc1nc(N2CCN(C(=O)[C@H](CCCCN)n3cc([C@@H](N)C(C)CC)nn3)CC2)nc(N2CCN(C(=O)[C@H](CCCCN)n3cc([C@@H](N)CO)nn3)CC2)n1 (stereo partly drawn)	i	i	i	i	i	i
O=C(Oc1ccc(Cl)c2cccnc12)c1cccc([N+](=O)[O-])c1	i	i	i	i	58.2	i
Cc1ccc(-c2csc3ncnc(-n4cnc5ccccc54)c23)cc1	i	i	i	i	i	i
OC(CNCC1CCCO1)Cn1c2ccc(Cl)cc2c2cc(Cl)ccc21 (stereo not drawn)	i	i	i	i	27.8	i
CCOC(=O)CCCCCC(=O)Nc1ccc2c(c1)C(=O)N([C@H](C)CO)C[C@@H](C)[C@H](CN(C)S(=O)(=O)c1cn(C)cn1)O2	nt	nt	nt	i	nt	i
Cc1ccc(N2C(=O)CC(Sc3ncn[nH]3)C2=O)cc1C (stereo not drawn)	i	i	i	i	40	i
Cc1ccc(C)c(S(=O)(=O)N2CCN(C(=O)/C=C/c3ccco3)CC2)c1	nt	nt	nt	i	nt	i
O=C(CN1CCC(NC(=O)c2ccccc2F)CC1)Nc1ccc2c(c1)OCO2	i	i	i	i	i	667
CCN1/C(=C2\SC(=S)N(Cc3ccccc3)C2=O)Sc2ccccc21	i	i	i	i	i	i
Cc1ccc(/C=C(\C#N)C(=O)NCCN2CCOCC2)cc1	i	i	i	i	21	i
COc1ccc(CN(C(=O)c2ccco2)c2ccc(C)c(C)c2)cc1	i	i	i	i	i	403.4
Oc1ccc(Cl)cc1-c1cc(-c2ccccc2)n[nH]1	i	i	i	i	i	343
SMILES	IMP-1 inh	PolyA inhibitor	VIM-2 inh	NLRP3 yeast inh	NALP1 inh	SUMO Mot1 rescue
CCOCCCNC(=O)c1c[nH]c2c(CC)cccc2c1=O	i	i	i	i	i	i
COc1cccc(-c2nc(-c3ccc4c(c3)-c3ccccc3S4(=O)=O)c(-c3ccccc3)[nH]2)c1OC	4.8	i	i	i	i	nt
COc1cccc(-c2nnc(NC(=O)Cc3cccs3)s2)c1	i	i	i	i	i	i
Cc1c[n+](CC(=O)c2ccccc2)c(C)cn1	i	i	i	i	i	i
CC(CCc1ccccc1)NC(=O)CCNC(=O)c1ccccc1Cl (stereo not drawn)	nt	nt	nt	i	nt	i
N#C/C(=C\c1ccc([N+](=O)[O-])o1)c1nc2ccccc2[nH]1	i	711	i	i	101	357
CCOC(=O)c1cnc(-n2nc(C)cc2C)nc1Nc1ccc(C)cc1	i	i	i	nt	i	nt
CN1CCN(C(=O)c2ccc3c(c2)NC(=O)/C(=C/c2ccccc2)S3)CC1	i	i	8.0	i	i	i
CCN(C(=O)CSc1n[nH]c(N)n1)c1cccc2ccccc12	nt	nt	nt	i	nt	i
Cc1ccc(-c2cc(C(=O)NCCN3CCOCC3)no2)cc1	10	i	i	i	i	i
O=C(NC1CCCC1)C1CC(=O)N(c2ccccc2)C1 (stereo not drawn)	i	i	i	i	i	356.3
O=C(NNc1ncnc2c1cnn2-c1cccc(Cl)c1)c1ccco1	i	i	i	i	i	i
NS(=O)(=O)c1ccc(CCNC(=O)c2ccc(Cl)s2)cc1	i	i	i	i	i	i
O=C(Cn1ncc2c([nH]c3ccccc32)c1=O)NCC1CCN(Cc2ccc(F)cc2)CC1	i	i	i	i	28.7	i
CCn1cc(Cl)c(C(=O)NNC(=O)CCn2ccc([N+](=O)[O-])n2)n1	i	i	i	i	i	i
c1ccc(CC2CCN(Cc3ccccn3)CC2)cc1	i	i	i	i	i	343
Cc1nc2ccccc2nc1N/N=C/c1ccc(O)cc1	i	i	7.8	i	i	i
CC(Sc1nnc2n1CCCCC2)C(=O)Nc1cccc(S(=O)(=O)N2CCOCC2)c1 (stereo not drawn)	nt	nt	nt	i	nt	nt
CCn1cc(C(=O)OCC(=O)Nc2ccc(C(C)C)cc2)c(=O)c2ccc(C)nc21	i	i	i	i	24.6	nt
CCCc1nnc(N2C(=O)c3cccc4cccc(c34)C2=O)s1	i	i	8.7	i	i	i
COC(=O)c1ccccc1NC(=O)C1CCCN(S(=O)(=O)c2ccccc2)C1 (stereo not drawn)	i	i	i	i	i	i
CSc1nc(-c2ccccc2)nc(C(C)C)n1	nt	nt	nt	i	nt	i
N#Cc1cc(C(=O)c2ccccc2O)cn(-c2ccc(Cl)cc2)c1=O	5.4	i	i	i	i	i
CN1/C(=C\C(=O)COC(=O)c2nccnc2N)C(C)(C)c2ccccc21	nt	i	nt	i	nt	i
O=C(NCc1n[nH]c(=S)n1-c1ccc(Br)cc1)c1ccc(S(=O)(=O)N2CCCCC2)cc1	i	i	i	i	i	i
SMILES	IMP-1 inh	PolyA inhibitor	VIM-2 inh	NLRP3 yeast inh	NALP1 inh	SUMO Mot1 rescue
O=C(c1ccccc1Cl)N1CCN(C(=O)C2CCCO2)CC1 (stereo not drawn)	nt	nt	nt	i	nt	nt
Cc1cccc(C(=O)Oc2c(Br)cc(Br)cc2/C=N/NC(=O)c2ccncc2)c1	i	i	i	i	28	i
CC(C)CCNC(=O)C(NS(=O)(=O)c1ccc2c(c1)c(=O)n(C)c(=O)n2C)c1ccccc1 (stereo not drawn)	i	i	i	i	44	i
c1csc(C2=Nn3c(nnc3-c3ccncc3)SC2)c1	i	i	i	i	i	i
N#Cc1cc2c(nc1SCc1cccnc1)CCCC2	i	i	i	i	i	i
O=C(N/N=C/c1ccncc1)c1ccccc1	i	i	i	i	i	nt
Cc1c(OCC(=O)N2CCC(C(=O)O)CC2)ccc2c3c(c(=O)oc12)CCCC3	i	i	i	i	i	i
CCOC(=O)c1ccccc1NC(=O)C1CC(=O)N(C(C)(C)C)C1 (stereo not drawn)	i	i	i	i	i	i
